ChEMBL document CHEMBL4002632, “Development of gallic acid formazans as novel enoyl acyl carrier protein reductase inhibitors for the treatment of tuberculosis” (Bioorg Med Chem Lett, 2017)
≈ marks a conversion by molar mass, not a printed value. Calls of active or inactive are those of the source. The calls are words filed in the database; no cut-off is given here.

How the values were obtained:
Format in all cases: functional
[1] = tested on: Mycobacterium tuberculosis; experiment: Antimycobacterial activity against isoniazid/rifampicin/streptomycin-resistant Mycobacterium tuberculosis by microplate Alamar Blue assay
In short: (§1)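 MIC against multidrug-resistant M. tuberculosis strains: HR, HRKS, HRKCpm, HRKSXMfxLev and HRS. Linezolid served as reference.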

[2] = tested on: Mycobacterium tuberculosis; experiment: Antimycobacterial activity against isoniazid/rifampicin/kanamycin/streptomycin/ofloxacin/moxifloxacin/levofloxacin-resistant Mycobacterium tuberculosis by microplate Alamar Blue assay; in short: as §1
[3] = tested on: Mycobacterium tuberculosis; experiment: Antimycobacterial activity against isoniazid/rifampicin/kanamycin/streptomycin-resistant Mycobacterium tuberculosis by microplate Alamar Blue assay; in short: as §1
[4] = tested on: Mycobacterium tuberculosis; experiment: Antimycobacterial activity against isoniazid/rifampicin/kanamycin/capreomycin-resistant Mycobacterium tuberculosis by microplate Alamar Blue assay; in short: as §1
[5] = tested on: Mycobacterium tuberculosis; experiment: Antimycobacterial activity against isoniazid/rifampicin-resistant Mycobacterium tuberculosis by microplate Alamar Blue assay; in short: as §1

| Structure (SMILES) | MIC [1] | MIC [2] | MIC [3] | MIC [4] | MIC [5] |
| --- | --- | --- | --- | --- | --- |
| O=C(N/N=C(/N=N/c1ccccc1[N+](=O)[O-])c1ccccc1)c1cc(O)c(O)c(O)c1 | 14.8 µM (≈ 6.25 µg/mL) | inactive | inactive | inactive | 5.46 µM (≈ 2.3 µg/mL) |
| O=C(N/N=C(/N=N/c1ccc(F)cc1)c1ccccc1)c1cc(O)c(O)c(O)c1 | 0.96 µM (≈ 0.379 µg/mL) | inactive | 0.73 µM (≈ 0.288 µg/mL) | 1.92 µM (≈ 0.757 µg/mL) | 0.49 µM (≈ 0.193 µg/mL) |
| O=C(N/N=C(/N=N/c1ccc(Cl)cc1Cl)c1ccccc1)c1cc(O)c(O)c(O)c1 | 1.34 µM (≈ 0.597 µg/mL) | 11.4 µM (≈ 5.09 µg/mL) | 5.16 µM (≈ 2.3 µg/mL) | 7.43 µM (≈ 3.31 µg/mL) | 0.33 µM (≈ 0.147 µg/mL) |
| CC(=O)NC[C@H]1CN(c2ccc(N3CCOCC3)c(F)c2)C(=O)O1 [LINEZOLID] | 3.7 µM (≈ 1.25 µg/mL) | 1.86 µM (≈ 0.627 µg/mL) | 2.78 µM (≈ 0.938 µg/mL) | 1.86 µM (≈ 0.627 µg/mL) | 3.7 µM (≈ 1.25 µg/mL) |
| COc1ccc(/N=N/C(=N/NC(=O)c2cc(O)c(O)c(O)c2)c2ccccc2)cc1 | 1.9 µM (≈ 0.772 µg/mL) | 10.6 µM (≈ 4.29 µg/mL) | 2.92 µM (≈ 1.19 µg/mL) | 7.62 µM (≈ 3.1 µg/mL) | 1.9 µM (≈ 0.772 µg/mL) |
| O=C(N/N=C(/N=N/c1ccccc1Cl)c1ccccc1)c1cc(O)c(O)c(O)c1 | 2.95 µM (≈ 1.21 µg/mL) | inactive | inactive | inactive | 2.9 µM (≈ 1.19 µg/mL) |
| COc1ccccc1/N=N/C(=N/NC(=O)c1cc(O)c(O)c(O)c1)c1ccccc1 | inactive | inactive | inactive | inactive | 23.9 µM (≈ 9.69 µg/mL) |
| O=C(N/N=C(/N=N/c1ccccc1)c1ccccc1)c1cc(O)c(O)c(O)c1 | inactive | inactive | inactive | inactive | inactive |
| Cc1ccccc1/N=N/C(=N/NC(=O)c1cc(O)c(O)c(O)c1)c1ccccc1 | 5.89 µM (≈ 2.3 µg/mL) | inactive | 16 µM (≈ 6.25 µg/mL) | inactive | 5.89 µM (≈ 2.3 µg/mL) |
| O=C(N/N=C(/N=N/c1ccc([N+](=O)[O-])cc1)c1ccccc1)c1cc(O)c(O)c(O)c1 | 5.46 µM (≈ 2.3 µg/mL) | inactive | 22.3 µM (≈ 9.4 µg/mL) | 14 µM (≈ 5.9 µg/mL) | 2.85 µM (≈ 1.2 µg/mL) |
